Measured values from ChEMBL document CHEMBL1148700, “Synthesis and identification of [1,2,4]thiadiazole derivatives as a new series of potent and orally active dual agonists of peroxisome proliferator-activated receptors alpha and delta” (J Med Chem, 2007).
Values joined by “and” are separate entries in the source; they are usually repeats but may differ in a detail not shown here. Equal entries are not always repeated. Each block holds one molecule with its values, some of them ahead of it. Active and inactive are the calls of the source. The calls are words filed in the database; no cut-off is given here.

What was measured:
[1] = biological target: T1, Peroxisome proliferator-activated receptor gamma (Homo sapiens, UniProt P37231); experiment: Agonist activity at PPARgamma expressed in HEK293 cells by measuring Gal4 luciferase reporter activity; type: functional, cell-based
T1 sequence (P37231 whole entry): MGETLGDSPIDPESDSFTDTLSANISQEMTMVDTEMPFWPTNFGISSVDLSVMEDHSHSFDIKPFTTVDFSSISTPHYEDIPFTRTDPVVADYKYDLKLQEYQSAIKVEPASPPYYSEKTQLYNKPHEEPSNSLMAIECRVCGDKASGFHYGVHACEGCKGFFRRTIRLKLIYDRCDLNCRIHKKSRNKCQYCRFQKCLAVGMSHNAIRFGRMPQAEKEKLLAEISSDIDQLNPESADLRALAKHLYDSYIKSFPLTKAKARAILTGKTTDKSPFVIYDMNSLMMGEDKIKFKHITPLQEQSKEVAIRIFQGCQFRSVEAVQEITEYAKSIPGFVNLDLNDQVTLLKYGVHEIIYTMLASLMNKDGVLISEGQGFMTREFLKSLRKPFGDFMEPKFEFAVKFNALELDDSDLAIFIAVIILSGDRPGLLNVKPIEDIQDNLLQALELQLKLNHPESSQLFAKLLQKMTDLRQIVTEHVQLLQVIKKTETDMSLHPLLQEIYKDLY

Homo sapiens = species: Homo sapiens; experiment: Selectivity for PPARdelta over PPARalpha
[2] = biological target: T2, Peroxisome proliferator-activated receptor alpha (Homo sapiens) (UniProt Q07869); experiment: Agonist activity at PPARalpha expressed in HEK293 cells by measuring Gal4 luciferase reporter activity relative to (S)-2- {2-[1-Ethyl-3-(4-trifluoromethoxyphenyl)ureido] indan-5-ylsulfanyl}-2- methylpropionic acid; type: functional, cell-based
T2 sequence (whole entry): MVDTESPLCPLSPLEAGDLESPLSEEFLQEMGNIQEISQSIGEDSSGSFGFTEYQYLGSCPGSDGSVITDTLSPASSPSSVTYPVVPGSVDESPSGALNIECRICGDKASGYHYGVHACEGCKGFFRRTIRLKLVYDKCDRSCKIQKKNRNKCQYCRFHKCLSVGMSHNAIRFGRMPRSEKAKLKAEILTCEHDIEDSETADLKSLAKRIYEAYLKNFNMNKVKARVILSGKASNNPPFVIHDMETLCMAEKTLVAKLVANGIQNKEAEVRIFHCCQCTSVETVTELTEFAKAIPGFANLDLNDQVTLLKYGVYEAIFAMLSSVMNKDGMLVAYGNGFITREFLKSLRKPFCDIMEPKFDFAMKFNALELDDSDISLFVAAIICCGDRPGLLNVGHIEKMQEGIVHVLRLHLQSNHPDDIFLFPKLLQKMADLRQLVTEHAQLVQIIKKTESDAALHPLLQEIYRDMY
Outline: (§1)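 HEK293 cells grown in DMEM/F-12 with 10% FBS and glutamine, cotransfected with a PPARα ligand-binding domain-Gal4 chimera and a Gal4-luciferase reporter. Next day switched to 5% charcoal-treated FBS medium, replated after 6 h at 50 000 cells/well, and cultured overnight. Compound or vehicle (0.1% DMSO) added for 24 h at 37 °C. Luciferase read by Steady-Glo; percent efficacy given relative to a reference PPARα agonist.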

[3] = biological target: T3, Peroxisome proliferator-activated receptor alpha (Homo sapiens, UniProt Q07869); experiment: Agonist activity at PPARalpha expressed in HEK293 cells by measuring Gal4 luciferase reporter activity; type: functional, cell-based; outline: as §1
T3 sequence (Q07869 whole entry): T2 sequence (whole entry)

[4] = biological target: T4, Peroxisome proliferator-activated receptor delta (Homo sapiens, UniProt Q03181); experiment: Agonist activity at PPARdelta expressed in HEK293 cells by measuring Gal4 luciferase reporter activity; type: functional, cell-based
T4 sequence (Q03181 whole entry): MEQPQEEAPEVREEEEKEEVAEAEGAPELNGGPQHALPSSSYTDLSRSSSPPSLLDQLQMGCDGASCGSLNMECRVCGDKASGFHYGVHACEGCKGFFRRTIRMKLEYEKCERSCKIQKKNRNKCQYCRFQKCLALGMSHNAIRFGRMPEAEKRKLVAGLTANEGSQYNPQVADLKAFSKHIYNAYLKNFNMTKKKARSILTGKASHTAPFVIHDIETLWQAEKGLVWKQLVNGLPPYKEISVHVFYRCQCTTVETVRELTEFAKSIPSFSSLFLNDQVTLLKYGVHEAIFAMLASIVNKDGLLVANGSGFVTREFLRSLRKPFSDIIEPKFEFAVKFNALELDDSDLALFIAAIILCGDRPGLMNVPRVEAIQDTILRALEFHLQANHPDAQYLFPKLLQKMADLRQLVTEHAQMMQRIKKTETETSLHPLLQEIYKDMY

[5] = Cmax in rat at 3 mg/kg, po; type: ADME, organism-based; parameters: dose 3 mg/kg, route oral; settings: in vivo
Outline: (§2)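 Heparinized orbital-sinus blood was collected; plasma was precipitated with acetonitrile plus internal standard and quantified by LC-MS-MS using calibration standards prepared in plasma.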

Mus musculus [6] = experiment: Effect on lipid homeostasis in human apoA1 transgenic mouse assessed as increase in HDL-C levels at 3 mg/kg, po after 7 days; type: functional
Outline: (§3)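 Male human apoA1 transgenic mice were given 3 mg/kg orally as a 0.5% methylcellulose suspension for 7 days. Serum HDL-C, triglyceride and free fatty acids were sampled under fed conditions and measured on a COBAS Mira Plus analyzer. n = 8/group; one-way ANOVA with Dunnett's test vs vehicle control.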

[7] = biological target: Retinoic acid receptor (Homo sapiens) (UniProt P13631+P10826+P10276); experiment: Effect on RAR; type: protein assay
[8] = Half life in rat at 3 mg/kg; type: ADME, organism-based; parameters: dose 3 mg/kg; settings: in vivo
Outline: (§4)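 Rats given 3 mg/kg; IV formulation was a solution in 10% w/v Solutol in 5% dextrose in water (D5W). Blood was drawn by orbital sinus puncture into heparinized tubes. Plasma was protein-precipitated with acetonitrile containing internal standard, centrifuged at 5000g for 3 min and analysed by LC-MS-MS against plasma calibration standards.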

Rattus norvegicus [9] = experiment: Decrease in serum LDL-C levels in hypercholesterolemic Sprague-Dawley rat at 0.1 to 3 mg/kg/day, po after 8 days; type: functional, organism-based
Outline: (§5)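 Male Sprague-Dawley rats (275-325 g) were fed a high-cholesterol atherogenic diet for 6 days before and throughout treatment; lean controls got normal chow plus vehicle. Drug in 0.5% Methocel was given orally at 10 mL/kg once daily for 8 days. On day 9, retro-orbital blood was taken under CO2/O2 anesthesia and serum lipids measured on a COBAS analyzer. n = 8/group; one-way ANOVA with Dunnett's test.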

Mus musculus [10] = experiment: Effect on lipid homeostasis in human apoA1 transgenic mouse assessed as decrease in free fatty acid levels at 3 mg/kg, po after 7 days; type: functional; parameters: scale not given: the % may be the effect or the level left; outline: as §3
[11] = biological target: Retinoid X receptor (Homo sapiens) (UniProt P28702+P48443+P19793); experiment: Effect on RXR; type: protein assay
Rattus norvegicus [12] = experiment: Increase in serum HDL-C levels in hypercholesterolemic Sprague-Dawley rat at 0.1 to 3 mg/kg/day, po after 8 days; type: functional, organism-based; outline: as §5
[13] = biological target: T5, Peroxisome proliferator-activated receptor alpha (Mus musculus, UniProt P23204); experiment: Efficacy on PPARalpha in mouse by HD assay
T5 sequence (P23204 whole entry): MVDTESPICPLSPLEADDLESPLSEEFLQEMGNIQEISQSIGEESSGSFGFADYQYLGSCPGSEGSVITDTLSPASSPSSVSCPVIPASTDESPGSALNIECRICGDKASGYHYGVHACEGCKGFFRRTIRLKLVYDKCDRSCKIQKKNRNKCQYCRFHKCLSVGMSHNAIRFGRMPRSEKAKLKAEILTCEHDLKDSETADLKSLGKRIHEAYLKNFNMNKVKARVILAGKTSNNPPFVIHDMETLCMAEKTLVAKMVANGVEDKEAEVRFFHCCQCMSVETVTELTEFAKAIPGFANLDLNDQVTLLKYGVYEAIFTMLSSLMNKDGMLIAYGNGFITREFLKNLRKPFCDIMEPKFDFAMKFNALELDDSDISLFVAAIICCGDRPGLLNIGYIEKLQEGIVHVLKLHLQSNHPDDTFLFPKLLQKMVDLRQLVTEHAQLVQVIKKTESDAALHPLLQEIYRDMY

[14] = Tmax in rat at 3 mg/kg, po; type: ADME, organism-based; parameters: dose 3 mg/kg, route oral; settings: in vivo; outline: as §2
[15] = biological target: Liver X receptor (Homo sapiens) (UniProt Q13133+P55055); experiment: Effect on LXR; type: protein assay
[16] = biological target: T6, Bile acid receptor (Homo sapiens) (UniProt Q96RI1); experiment: Effect on FXR
T6 sequence (whole entry): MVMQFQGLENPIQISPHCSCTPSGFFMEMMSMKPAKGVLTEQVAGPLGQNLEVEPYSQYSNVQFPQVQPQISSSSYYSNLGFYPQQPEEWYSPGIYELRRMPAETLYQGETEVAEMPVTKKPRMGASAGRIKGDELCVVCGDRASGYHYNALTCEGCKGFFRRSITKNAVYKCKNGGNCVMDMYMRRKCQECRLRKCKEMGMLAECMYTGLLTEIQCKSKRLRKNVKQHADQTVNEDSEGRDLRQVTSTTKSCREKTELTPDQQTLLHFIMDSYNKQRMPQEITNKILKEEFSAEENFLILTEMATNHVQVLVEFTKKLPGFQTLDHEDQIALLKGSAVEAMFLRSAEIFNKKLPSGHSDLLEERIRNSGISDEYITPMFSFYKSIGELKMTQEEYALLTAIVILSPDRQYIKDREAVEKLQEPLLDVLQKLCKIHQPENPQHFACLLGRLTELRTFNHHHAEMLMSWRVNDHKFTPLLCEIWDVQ

[17] = Clearance in rat at 3 mg/kg; type: ADME, organism-based; parameters: dose 3 mg/kg; settings: in vivo; outline: as §4
Mus musculus [18] = experiment: Effect on lipid homeostasis in human apoA1 transgenic mouse assessed as decrease in triglyceride level at 3 mg/kg, po after 7 days; type: functional; parameters: scale not given: the % may be the effect or the level left; outline: as §3
[19] = AUC in rat at 3 mg/kg; type: ADME, organism-based; parameters: dose 3 mg/kg; settings: plasma
Mus musculus [20] = experiment: Effect on lipid homeostasis in C57BL/6J Lepob mouse assessed as decrease in serum triglyceride levels at 1 mg/kg, po after 11 days; type: functional; parameters: scale not given: the % may be the effect or the level left
Outline: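 Seven-week-old female ob/ob (C57BL/6J-Lepob) mice were dosed orally with a 0.5% methylcellulose suspension for 11 days. Serum TG, glucose and FFA were taken under fed conditions and measured on a COBAS Mira Plus analyzer, and liver was weighed. Mean ± SEM, n = 8; one-way ANOVA with Dunnett's test vs vehicle.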

[21] = Bioavailability in rat at 3 mg/kg, po; type: ADME, organism-based; settings: in vivo; outline: as §2

Retinoic acid receptor (Homo sapiens), sequence (P10276 whole entry, looked up): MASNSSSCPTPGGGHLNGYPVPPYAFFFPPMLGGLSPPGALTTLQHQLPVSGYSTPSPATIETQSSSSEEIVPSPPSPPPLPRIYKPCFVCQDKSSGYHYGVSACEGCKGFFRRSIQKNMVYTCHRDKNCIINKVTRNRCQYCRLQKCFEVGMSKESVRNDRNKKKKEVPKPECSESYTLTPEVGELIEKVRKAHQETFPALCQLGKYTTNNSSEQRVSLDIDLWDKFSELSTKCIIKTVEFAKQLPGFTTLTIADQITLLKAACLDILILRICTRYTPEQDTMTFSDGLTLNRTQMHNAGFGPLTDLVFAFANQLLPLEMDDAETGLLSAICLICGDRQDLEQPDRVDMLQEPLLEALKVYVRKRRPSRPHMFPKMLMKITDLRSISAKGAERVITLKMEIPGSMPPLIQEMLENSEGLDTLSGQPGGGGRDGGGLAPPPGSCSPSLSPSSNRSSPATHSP
Retinoic acid receptor (Homo sapiens), sequence (P10826 whole entry, looked up): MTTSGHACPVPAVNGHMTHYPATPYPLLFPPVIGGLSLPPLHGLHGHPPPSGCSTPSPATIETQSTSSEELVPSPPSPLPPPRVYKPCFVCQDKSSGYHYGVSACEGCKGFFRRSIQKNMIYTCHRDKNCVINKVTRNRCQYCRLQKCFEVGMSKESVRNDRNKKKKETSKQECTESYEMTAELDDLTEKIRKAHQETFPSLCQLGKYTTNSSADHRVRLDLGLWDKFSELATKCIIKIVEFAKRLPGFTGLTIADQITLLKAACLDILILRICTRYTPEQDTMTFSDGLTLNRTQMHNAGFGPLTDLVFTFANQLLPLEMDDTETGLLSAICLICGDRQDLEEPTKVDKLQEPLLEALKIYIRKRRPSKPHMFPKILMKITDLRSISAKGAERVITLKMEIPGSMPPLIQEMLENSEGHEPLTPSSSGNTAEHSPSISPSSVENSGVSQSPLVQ
Retinoic acid receptor (Homo sapiens), sequence (P13631 whole entry, looked up): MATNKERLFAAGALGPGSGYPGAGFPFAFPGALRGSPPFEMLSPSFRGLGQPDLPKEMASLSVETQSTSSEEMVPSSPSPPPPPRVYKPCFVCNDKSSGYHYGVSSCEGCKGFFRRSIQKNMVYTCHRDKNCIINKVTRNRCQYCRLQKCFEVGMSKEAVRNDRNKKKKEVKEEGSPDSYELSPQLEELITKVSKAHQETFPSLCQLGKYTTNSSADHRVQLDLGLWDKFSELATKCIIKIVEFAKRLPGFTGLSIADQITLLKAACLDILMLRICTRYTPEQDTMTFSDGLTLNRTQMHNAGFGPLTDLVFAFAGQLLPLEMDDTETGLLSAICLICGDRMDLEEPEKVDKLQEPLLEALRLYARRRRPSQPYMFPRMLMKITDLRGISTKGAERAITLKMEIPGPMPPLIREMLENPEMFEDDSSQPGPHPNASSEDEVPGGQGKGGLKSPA
Retinoid X receptor (Homo sapiens), sequence (P19793 whole entry, looked up): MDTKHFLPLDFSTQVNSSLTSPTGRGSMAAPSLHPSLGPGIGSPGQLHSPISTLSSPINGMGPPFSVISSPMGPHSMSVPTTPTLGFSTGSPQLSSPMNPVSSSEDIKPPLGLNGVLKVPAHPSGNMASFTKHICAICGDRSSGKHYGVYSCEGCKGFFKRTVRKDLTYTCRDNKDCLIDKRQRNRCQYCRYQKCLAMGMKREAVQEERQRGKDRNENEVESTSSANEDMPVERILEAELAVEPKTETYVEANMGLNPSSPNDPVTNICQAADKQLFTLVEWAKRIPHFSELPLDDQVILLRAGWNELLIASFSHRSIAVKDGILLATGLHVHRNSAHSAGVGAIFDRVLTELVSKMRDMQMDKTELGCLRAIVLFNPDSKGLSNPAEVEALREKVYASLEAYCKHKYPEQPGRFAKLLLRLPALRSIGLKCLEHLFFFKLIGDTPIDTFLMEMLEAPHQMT
Retinoid X receptor (Homo sapiens), sequence (P28702 whole entry, looked up): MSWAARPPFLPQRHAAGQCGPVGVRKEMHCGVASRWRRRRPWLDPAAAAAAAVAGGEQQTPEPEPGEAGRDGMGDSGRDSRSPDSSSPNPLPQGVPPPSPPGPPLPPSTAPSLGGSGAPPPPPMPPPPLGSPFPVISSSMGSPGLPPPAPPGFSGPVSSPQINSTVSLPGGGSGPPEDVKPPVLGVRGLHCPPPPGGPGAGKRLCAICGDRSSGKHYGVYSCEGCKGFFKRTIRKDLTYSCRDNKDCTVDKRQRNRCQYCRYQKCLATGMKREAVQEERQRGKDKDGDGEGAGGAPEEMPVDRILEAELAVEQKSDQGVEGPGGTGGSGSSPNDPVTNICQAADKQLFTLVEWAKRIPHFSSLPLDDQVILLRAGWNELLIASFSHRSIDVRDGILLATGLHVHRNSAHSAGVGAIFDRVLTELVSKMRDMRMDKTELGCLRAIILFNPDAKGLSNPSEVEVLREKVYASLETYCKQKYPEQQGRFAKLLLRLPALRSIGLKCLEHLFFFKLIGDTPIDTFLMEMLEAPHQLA
Retinoid X receptor (Homo sapiens), sequence (P48443 whole entry, looked up): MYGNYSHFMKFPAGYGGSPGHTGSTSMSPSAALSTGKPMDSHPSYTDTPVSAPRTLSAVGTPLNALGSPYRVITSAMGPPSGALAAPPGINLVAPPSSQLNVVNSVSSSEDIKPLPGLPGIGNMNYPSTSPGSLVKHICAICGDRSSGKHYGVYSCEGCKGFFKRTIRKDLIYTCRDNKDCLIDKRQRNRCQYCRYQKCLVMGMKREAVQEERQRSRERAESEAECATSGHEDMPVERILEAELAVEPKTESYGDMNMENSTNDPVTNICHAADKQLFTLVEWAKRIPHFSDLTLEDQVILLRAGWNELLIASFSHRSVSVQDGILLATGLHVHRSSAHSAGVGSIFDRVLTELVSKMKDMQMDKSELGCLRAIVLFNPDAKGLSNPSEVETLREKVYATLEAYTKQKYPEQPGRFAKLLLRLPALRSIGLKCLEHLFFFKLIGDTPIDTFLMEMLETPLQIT

SMILES: Cc1cc(SCc2nc(-c3ccc(OC(F)(F)F)cc3)ns2)ccc1OC1(C(=O)O)CCCC1
Activity [2]: 31%

SMILES: Cc1cc(SCc2nc(-c3ccc(C(F)(F)F)cc3)ns2)ccc1OC(C)(C)C(=O)O
EC50 [3]: 0.079 µM
EC50 [4]: 0.006 µM
Activity [2]: 51%

SMILES: Cc1cc(SCc2nsc(-c3ccc(C(F)(F)F)cc3)n2)ccc1OC(C)(C)C(=O)O
Activity [2]: 38%

SMILES: Cc1cc(SCc2nc(-c3ccc(C(C)(C)C)cc3)ns2)ccc1OC(C)(C)C(=O)O
Activity [2]: 64%

SMILES: Cc1cc(SCc2nsc(-c3ccc(OC(F)(F)F)cc3)n2)ccc1OC(C)(C)C(=O)O
EC50 [1]: > 3 µM
Activity [2]: 47%

SMILES: Cc1cc(SCc2nc(-c3ccc(OC(F)(F)F)cc3)ns2)ccc1OC(C)(C)C(=O)O
Cmax [5]: 6.67 µg/mL
Activity (Mus musculus [6]): 74%
EC50 [1]: > 3 µM
Activity [7]: inactive
half-life [8]: 5.3 h
Activity (Rattus norvegicus [9]): Active
Activity (Mus musculus [10]): 31%
Activity [11]: inactive
Activity (Rattus norvegicus [12]): Active
EC50 [13]: 0.127 µM
Tmax [14]: 0.8 h
Activity [15]: inactive
Activity [16]: inactive
Activity [2]: 44%
clearance [17]: 0.132 L/h/kg
Activity (Mus musculus [18]): 85%
AUC [19]: 22 µg·h/mL
Activity (Mus musculus [20]): 80% and 98.9 mg/dl
bioavailability [21]: 96%

SMILES: Cc1cc(OCc2nc(-c3ccc(C(F)(F)F)cc3)ns2)ccc1OC(C)(C)C(=O)O
Activity [2]: 71%

Now from value to molecule:

EC50 [1]: > 3 µM
Selectivity ratio (Homo sapiens): 47
Activity [2]: 42%
SMILES: Cc1cc(SCc2nc(-c3ccc(C(F)(F)F)cc3)ns2)ccc1OCC(=O)O

Activity [2]: 38%
SMILES: Cc1cc(SCc2nc(-c3ccc(Cl)cc3)ns2)ccc1OC(C)(C)C(=O)O

EC50 [4]: 0.012 µM
Activity [2]: 80%
SMILES: Cc1cc(OCc2nc(-c3ccc(OC(F)(F)F)cc3)ns2)ccc1OC(C)(C)C(=O)O
